Assay results published in paper PMC7864382 (Clinical cancer research : an official journal of the …, 2020).
Where “and” joins values, the source holds several entries; their conditions need not be identical. Identical values can stand only once. Like-named read-outs stand apart in the source and are kept apart here.

Experiments:
[1] = tested on: pS6RP, p4EBP1, survivin in MDA-MB-468 and HCC1937 cells; test: Immunoblotting of mTOR pathway effectors and survivin; assay type: cell-based, Human; conditions: immunoblot, 50 nmol/L at 24 hours, 100 nmol/L at 72 hours; for pS6RP (mTOR pathway effector) level: alisertib-sensitive and -resistant TNBC cell lines
How it was run: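 Cells were seeded in 6-well plates for 24 h, then exposed to test compounds at 50 nmol/L for 24 h or 100 nmol/L for 72 h, alone or combined. Cells were harvested with trypsin/EDTA and lysed. 50 µg protein was run on 4–12% Bis-Tris gels and transferred to nitrocellulose. Primary antibodies (S6RP, pS6RP, 4EBP1, p4EBP1, survivin, α-tubulin) were used at 1:1,000 overnight, with DyLight secondaries and infrared imaging.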

CAL51 FUCCI cells = test: FUCCI cell-cycle analysis and relative growth; assay type: cell-based, Human; conditions: 100 nmol/L each, 0 to 96 hours
How it was run: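 CAL51 cells transduced with the FUCCI biosensor (G1 red, S/G2–M green) were plated and treated with each test compound at 100 nmol/L, alone or combined. Live-cell fluorescence microscopy in an environmentally controlled chamber ran from 0 to 96 h. Relative growth came from time-lapse image growth curves. Combination was compared with single agents at 72 and 96 h.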

CU_TNBC_004 PDX model [2] = test: Tumor growth inhibition in TNBC PDX model CU_TNBC_004; assay type: in vivo, mouse; conditions: CU_TNBC_004 (alisertib-resistant); TAK-228 0.5 mg/kg daily, alisertib 30 mg/kg daily, p.o.; vs vehicle
How it was run: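 Tumor sections were implanted subcutaneously into both flanks by 12-gauge trocar. At an average of 150–300 mm³, mice were randomized to four arms: vehicle, 0.5 mg/kg daily, 30 mg/kg daily, or both combined, all by oral gavage. Caliper measurements and body weights were taken twice weekly; volume = length × width² × 0.52. TGI = [1 − (mean final treated volume/mean final vehicle volume)] × 100.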

CU_TNBC_007 PDX model = test: Tumor growth inhibition in TNBC PDX model CU_TNBC_007; assay type: in vivo, mouse; conditions: TAK-228 0.5 mg/kg daily, alisertib 30 mg/kg daily, vs vehicle
How it was run: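 PDX tumor sections were implanted subcutaneously via 12-gauge trocar into both flanks. At a mean of 150–300 mm³ mice were randomized to four arms: vehicle, 0.5 mg/kg daily, 30 mg/kg daily, or combination, all given by oral gavage. Calipers were read twice weekly and volume = length × width² × 0.52. TGI = [1 − (mean final treated volume / mean final vehicle volume)] × 100.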

CU_TNBC_004 PDX model [3] = test: SA-β-gal staining and H&E of PDX tumors; assay type: in vivo, mouse
How it was run: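 PDX tumors were grown subcutaneously in both flanks. At 150–300 mm³ mice were randomized to vehicle, 0.5 mg/kg daily, 30 mg/kg daily, or combination by oral gavage. Tumors were OCT-embedded, frozen in liquid nitrogen, and cryosectioned. Slides were fixed and stained for SA-β-gal activity at pH 6.0. Matched H&E slides were reviewed by a pathologist to confirm tumor cells. Images were taken at 40×.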

[4] = tested on: patients with advanced solid tumors
TNBC patients = conditions: alisertib monotherapy, 14 TNBC patients, phase II trial; cited from earlier work
[5] = tested on: patients with ER+/HER2− metastatic breast cancer; conditions: cited from earlier work
[6] = human; ref earlier clinical trials; cited from earlier work
CU_TNBC_004 PDX model [7] = test: Immunofluorescence; assay type: in vivo, mouse; conditions: CU_TNBC_004 tumors
How it was run: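 PDX tumor pieces were implanted subcutaneously by trocar into both flanks. At 150–300 mm³ mice were randomized to vehicle, 0.5 mg/kg daily, 30 mg/kg daily, or combination, all by oral gavage. Frozen OCT tumor sections were fixed and blocked (1% BSA/PBS, 1 h, 37°C), then stained with BAX and DR5 primaries and Alexa Fluor 488/555 secondaries (1 h, 37°C). DAPI counterstain was followed by confocal imaging at 60×.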

[8] = Phase I trial pharmacokinetics in human plasma; assay type: in vivo
[9] = single-agent alisertib, standard dosing schedule
[10] = human, plasma, oral, 1 mg, TAK-228 combo dose with alisertib, 1 mg cohort
[11] = human, plasma, oral, 1 mg, TAK-228 run-in dose (single agent), 1 mg cohort
[12] = human, plasma, oral, 3 mg, TAK-228 run-in dose (single agent), 3 mg cohort

COc1cc(Nc2ncc3c(n2)-c2ccc(Cl)cc2C(c2c(F)cccc2OC)=NC3)ccc1C(=O)O [alisertib]
survivin (antiapoptotic protein) level [1]: increase | pS6RP (mTOR pathway effector) level [1]: increase | Cell-cycle status (FUCCI) (CAL51 FUCCI cells): continued progression through the cell cycle | TGI (CU_TNBC_004 PDX model [2]): 35.09% and 35.1% | TGI (CU_TNBC_007 PDX model): 51.74% and 51.7% | Senescent cells by SA-β-gal staining (CU_TNBC_004 PDX model [3]): scattered senescent cells | MTD / RP2D of alisertib in combination with TAK-228 ([4]; b.i.d. days 1 to 7 of a 21-day cycle, oral): 30 mg | Most common toxicities attributed to the drug(s) ([4]; in vivo): neutropenia and fatigue | median progression-free survival (TNBC patients): 1.5 months | grade ≥3 neutropenia or stomatitis ([5]; intermittent alisertib schedule in combination with fulvestrant): no grade ≥3 neutropenia or stomatitis | grade 3 to 4 neutropenia [5, 9]: 57% | grade 3 to 4 stomatitis [5, 9]: 15% | half-life [6]: approximately 20 hours

CC(C)n1nc(-c2ccc3oc(N)nc3c2)c2c(N)ncnc21 [TAK-228]
p4EBP1 level [1]: decrease | survivin (antiapoptotic protein) level [1]: decrease | pS6RP (mTOR pathway effector) level [1]: decrease | Cell-cycle status (FUCCI) (CAL51 FUCCI cells): continued progression through the cell cycle | TGI (CU_TNBC_004 PDX model [2]): 54.47% and 54.5% | TGI (CU_TNBC_007 PDX model): 30.73% and 30.7% | Senescent cells by SA-β-gal staining (CU_TNBC_004 PDX model [3]): not observed | cytoplasmic BAX (CU_TNBC_004 PDX model [7]): increase | half-life ([8]; TAK-228 combo dose with alisertib, 2 mg cohort): 6.0 ± 2.1 h | AUC [8, 10]: 47.4 ± 13.8 ng·h/mL | AUC [8, 11]: 46.7 ± 13.1 ng·h/mL | Cmax [8, 10]: 8.6 ± 4.2 ng/mL | Cmax [8, 11]: 7.7 ± 2.6 ng/mL | Cmax ([8]; human, plasma, oral, 2 mg, TAK-228 combo dose with alisertib, 2 mg cohort): 24.7 ± 13.6 ng/mL | Cmax ([8]; human, plasma, oral, 2 mg, TAK-228 run-in dose (single agent), 2 mg cohort): 24.2 ± 8.8 ng/mL | AUC [8, 12]: 154 ± 110 ng·h/mL | Cmax [8, 12]: 25.7 ± 9.4 ng/mL | Tmax ([8]; human, plasma, oral, 3 mg, Tmax, TAK-228 run-in dose (single agent), 3 mg cohort): 1.3 ± 1.1 h | Patients with adverse effects at least possibly related to the drug ([4]; 18 patients, combination treatment): 72% | Most common toxicities attributed to the drug(s) ([4]; attribution to TAK-228 alone, alisertib alone or both drugs): Rash | Dose reduction of the drug required ([4]; combination treatment, all dose levels): 3 patients | MTD / RP2D of TAK-228 in combination with alisertib ([4]; daily, continuous dosing, oral): 2 mg
